Assay results published in ChEMBL document CHEMBL1135783, “Selective agonists at group II metabotropic glutamate receptors: synthesis, stereochemistry, and molecular pharmacology of (S)- and (R)-2-amino-4-(4-hydroxy[1,2,5]thiadiazol-3-yl)butyric acid” (J Med Chem, 2002).

Experiments:
[1] = target: Metabotropic glutamate receptor 1 (Rattus norvegicus, UniProt P23385); test: Compound was evaluated for the inhibitory activity against cloned Metabotropic glutamate receptor 1
How it was run: (§1)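 CHO cell lines stably expressing mGluR1α, mGluR2, mGluR4a or mGluR5a, grown at 37 °C in 5% CO2 in DMEM with reduced (S)-glutamine ([…]) and 10% dialyzed fetal calf serum. Cells were seeded 2 days before assay: 1.8 × 10^6 cells/well for inositol phosphate (PI hydrolysis) or 1.0 × 10^6 for cAMP formation. Antagonist activity was tested at 1 mM unless stated otherwise.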

[2] = target: Metabotropic glutamate receptor 5 (Rattus norvegicus, UniProt P31424); test: Compound was evaluated for the inhibitory activity against cloned Metabotropic glutamate receptor 5; how it was run: as §1
Sequence of Metabotropic glutamate receptor 5 (P31424 whole entry): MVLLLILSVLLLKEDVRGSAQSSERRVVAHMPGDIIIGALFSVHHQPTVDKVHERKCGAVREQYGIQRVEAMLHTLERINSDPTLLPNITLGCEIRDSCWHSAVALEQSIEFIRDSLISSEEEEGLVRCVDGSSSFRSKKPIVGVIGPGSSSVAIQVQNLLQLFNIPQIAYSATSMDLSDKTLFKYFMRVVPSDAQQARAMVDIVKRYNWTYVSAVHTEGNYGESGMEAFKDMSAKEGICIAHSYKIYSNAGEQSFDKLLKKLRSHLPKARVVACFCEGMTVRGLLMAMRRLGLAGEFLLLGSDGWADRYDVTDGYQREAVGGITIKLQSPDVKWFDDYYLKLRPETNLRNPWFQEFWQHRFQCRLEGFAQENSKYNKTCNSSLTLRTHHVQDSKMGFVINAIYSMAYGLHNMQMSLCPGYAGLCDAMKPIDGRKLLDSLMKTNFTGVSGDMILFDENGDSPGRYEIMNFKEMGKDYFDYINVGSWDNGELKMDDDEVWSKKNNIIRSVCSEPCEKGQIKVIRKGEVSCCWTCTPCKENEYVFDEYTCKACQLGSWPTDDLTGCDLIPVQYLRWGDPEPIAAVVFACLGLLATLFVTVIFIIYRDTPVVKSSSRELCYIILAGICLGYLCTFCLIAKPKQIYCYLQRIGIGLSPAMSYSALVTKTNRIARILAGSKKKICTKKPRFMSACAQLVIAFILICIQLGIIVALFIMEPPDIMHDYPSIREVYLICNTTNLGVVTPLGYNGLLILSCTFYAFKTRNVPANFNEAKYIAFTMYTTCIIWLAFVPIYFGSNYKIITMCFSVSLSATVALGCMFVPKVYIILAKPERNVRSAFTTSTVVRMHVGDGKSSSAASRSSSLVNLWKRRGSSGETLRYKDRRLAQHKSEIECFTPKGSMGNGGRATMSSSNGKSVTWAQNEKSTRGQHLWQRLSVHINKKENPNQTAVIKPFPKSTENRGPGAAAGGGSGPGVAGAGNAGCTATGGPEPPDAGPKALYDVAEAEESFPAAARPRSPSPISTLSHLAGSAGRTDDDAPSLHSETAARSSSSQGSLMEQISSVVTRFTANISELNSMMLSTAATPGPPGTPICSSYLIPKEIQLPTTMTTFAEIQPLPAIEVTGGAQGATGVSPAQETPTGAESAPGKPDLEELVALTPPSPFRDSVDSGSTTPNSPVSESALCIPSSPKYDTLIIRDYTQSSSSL

[3] = target: Metabotropic glutamate receptor 4 (Rattus norvegicus, UniProt P31423); test: Compound was evaluated for the inhibitory activity against cloned Metabotropic glutamate receptor 4; how it was run: as §1
Sequence of Metabotropic glutamate receptor 4 (P31423 whole entry): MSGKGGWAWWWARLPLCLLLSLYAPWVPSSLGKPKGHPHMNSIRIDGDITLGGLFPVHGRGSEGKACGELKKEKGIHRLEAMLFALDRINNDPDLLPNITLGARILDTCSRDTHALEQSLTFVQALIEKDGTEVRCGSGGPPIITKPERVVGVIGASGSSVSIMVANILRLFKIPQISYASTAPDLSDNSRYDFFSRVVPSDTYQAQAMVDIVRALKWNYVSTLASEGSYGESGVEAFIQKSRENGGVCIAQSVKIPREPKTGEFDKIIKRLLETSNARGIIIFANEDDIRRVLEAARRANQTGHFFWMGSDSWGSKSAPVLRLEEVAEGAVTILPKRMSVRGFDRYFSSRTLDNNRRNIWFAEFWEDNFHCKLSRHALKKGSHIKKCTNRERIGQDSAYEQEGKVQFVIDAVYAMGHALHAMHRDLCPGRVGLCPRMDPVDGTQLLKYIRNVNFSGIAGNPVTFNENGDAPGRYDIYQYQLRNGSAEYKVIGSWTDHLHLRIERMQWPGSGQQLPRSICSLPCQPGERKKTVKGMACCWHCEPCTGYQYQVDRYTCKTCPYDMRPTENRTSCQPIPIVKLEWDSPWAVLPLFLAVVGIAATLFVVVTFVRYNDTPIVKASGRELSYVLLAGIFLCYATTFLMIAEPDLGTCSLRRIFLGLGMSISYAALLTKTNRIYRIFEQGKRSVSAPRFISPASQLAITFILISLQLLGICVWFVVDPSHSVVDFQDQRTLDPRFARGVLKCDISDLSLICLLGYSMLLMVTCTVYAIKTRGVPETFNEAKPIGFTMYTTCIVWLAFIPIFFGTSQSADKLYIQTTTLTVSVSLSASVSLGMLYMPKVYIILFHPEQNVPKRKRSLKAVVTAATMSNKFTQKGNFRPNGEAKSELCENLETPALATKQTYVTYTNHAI

[4] = target: Metabotropic glutamate receptor 2 (Rattus norvegicus, UniProt P31421); test: Compound was evaluated for the inhibitory activity against cloned Metabotropic glutamate receptor 2; how it was run: as §1
Sequence of Metabotropic glutamate receptor 2 (P31421 whole entry): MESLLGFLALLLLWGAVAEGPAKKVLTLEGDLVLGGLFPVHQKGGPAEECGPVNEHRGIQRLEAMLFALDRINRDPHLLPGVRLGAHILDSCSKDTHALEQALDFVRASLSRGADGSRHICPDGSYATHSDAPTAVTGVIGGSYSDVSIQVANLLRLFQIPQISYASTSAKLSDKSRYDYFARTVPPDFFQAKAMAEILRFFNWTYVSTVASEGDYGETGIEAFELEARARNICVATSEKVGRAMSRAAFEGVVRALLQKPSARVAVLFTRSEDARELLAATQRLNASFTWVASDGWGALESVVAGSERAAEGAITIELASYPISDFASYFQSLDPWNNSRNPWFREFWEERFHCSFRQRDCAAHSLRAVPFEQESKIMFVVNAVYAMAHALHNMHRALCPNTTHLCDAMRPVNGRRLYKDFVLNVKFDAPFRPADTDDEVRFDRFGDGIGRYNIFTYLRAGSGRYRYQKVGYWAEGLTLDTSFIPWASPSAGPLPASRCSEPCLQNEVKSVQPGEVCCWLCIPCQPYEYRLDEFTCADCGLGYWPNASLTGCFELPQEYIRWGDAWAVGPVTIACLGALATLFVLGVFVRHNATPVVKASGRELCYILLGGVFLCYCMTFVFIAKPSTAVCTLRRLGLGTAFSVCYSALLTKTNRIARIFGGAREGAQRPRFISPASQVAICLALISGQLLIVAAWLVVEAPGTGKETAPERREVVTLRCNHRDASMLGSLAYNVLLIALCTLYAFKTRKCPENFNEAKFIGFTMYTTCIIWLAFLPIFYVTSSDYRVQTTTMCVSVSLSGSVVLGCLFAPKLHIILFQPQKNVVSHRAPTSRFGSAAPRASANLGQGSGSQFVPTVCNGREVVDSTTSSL

Sequence of Metabotropic glutamate receptor 1 (P23385 whole entry): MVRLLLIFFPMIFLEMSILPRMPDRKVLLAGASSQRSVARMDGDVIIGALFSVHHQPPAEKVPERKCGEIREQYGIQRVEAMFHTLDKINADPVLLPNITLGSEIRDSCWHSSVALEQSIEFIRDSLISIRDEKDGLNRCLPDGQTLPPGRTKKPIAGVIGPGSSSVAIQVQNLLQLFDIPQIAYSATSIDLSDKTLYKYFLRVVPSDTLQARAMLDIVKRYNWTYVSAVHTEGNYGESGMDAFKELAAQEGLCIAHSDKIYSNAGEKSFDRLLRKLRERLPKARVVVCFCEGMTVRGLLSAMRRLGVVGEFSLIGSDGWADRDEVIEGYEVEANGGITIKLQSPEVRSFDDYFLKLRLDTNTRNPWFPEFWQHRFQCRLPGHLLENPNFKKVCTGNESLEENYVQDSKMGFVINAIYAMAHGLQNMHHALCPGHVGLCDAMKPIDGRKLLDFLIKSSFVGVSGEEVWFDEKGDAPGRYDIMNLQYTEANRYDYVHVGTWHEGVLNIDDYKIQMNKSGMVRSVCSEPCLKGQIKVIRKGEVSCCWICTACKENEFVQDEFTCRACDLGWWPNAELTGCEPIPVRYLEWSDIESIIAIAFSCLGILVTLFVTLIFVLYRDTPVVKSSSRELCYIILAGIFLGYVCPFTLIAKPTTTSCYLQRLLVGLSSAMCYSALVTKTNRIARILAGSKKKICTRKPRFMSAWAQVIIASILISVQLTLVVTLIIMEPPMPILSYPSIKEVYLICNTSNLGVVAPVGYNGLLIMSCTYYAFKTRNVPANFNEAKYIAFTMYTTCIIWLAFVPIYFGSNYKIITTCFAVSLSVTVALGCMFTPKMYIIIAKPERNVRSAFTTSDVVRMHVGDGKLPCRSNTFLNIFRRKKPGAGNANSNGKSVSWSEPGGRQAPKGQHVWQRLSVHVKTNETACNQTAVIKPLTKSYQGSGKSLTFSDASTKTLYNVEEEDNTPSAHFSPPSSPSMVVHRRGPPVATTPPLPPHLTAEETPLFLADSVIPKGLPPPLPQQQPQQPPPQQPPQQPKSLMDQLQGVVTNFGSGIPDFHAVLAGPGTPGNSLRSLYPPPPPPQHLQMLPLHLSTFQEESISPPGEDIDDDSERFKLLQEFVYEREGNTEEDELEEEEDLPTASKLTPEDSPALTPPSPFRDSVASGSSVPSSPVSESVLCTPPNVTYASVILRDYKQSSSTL

EC50 [1] [mM]	EC50 [2] [µM]	EC50 [3] [mM]	EC50 [4] [mM]	Compound
> 1	> 1000	> 1	–	N[C@H](CCc1nsnc1O)C(=O)O
> 1	190	> 1	–	N[C@@H](CCc1nsnc1O)C(=O)O
–	–	0.012	–	N[C@@H](CCC(=O)O)C(=O)O [GLUTAMIC ACID]

The remaining lines, values behind:

Compound	EC50 [1] [mM]	EC50 [2] [µM]	EC50 [3] [mM]	EC50 [4] [mM]
N[C@H](Cc1cc(=O)[nH]o1)C(=O)O	> 1	> 1000	> 1	> 1
N[C@@H](Cc1cc(=O)[nH]o1)C(=O)O	0.25	490	> 1	> 1
N[C@@H](CCCC(=O)O)C(=O)O [(S)-2-AMINOADIPIC ACID]	–	> 1000	–	–
